Reference: ChEMBL document CHEMBL3865830, “Multifunctional diamine AGE/ALE inhibitors with potential therapeutical properties against Alzheimer's disease” (Eur J Med Chem, 2016)

How the values were obtained:
[1] = Metal chelating activity of compound assessed as compound-Cu2+ complex formation at 2 mM after 10 mins in presence of CuSO4.5H2O by complexometric indicator murexide based UV-Vis spectrophotometric analysis; format: physicochemical; conditions: 2000 µM
Outline: (§1)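 Compound (0.02-2 mM) incubated with CuSO4 (120 µM) for 10 min at rt, in 10 mM hexamine/HCl with 10 mM KCl (pH 5.0), or in buffer/MeOH 75:25 for poorly soluble compounds. Murexide added, 1 min more. The A485/A520 ratio gives free Cu2+ from a CuSO4 calibration curve (0-125 µM). % chelation is taken by difference from the no-compound control; triplicates.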

[2] = Metal chelating activity of compound assessed as compound-Cu2+ complex formation at 0.1 mM after 10 mins in presence of CuSO4.5H2O by complexometric indicator murexide based UV-Vis spectrophotometric analysis; format: physicochemical; conditions: 100 µM; outline: as §1
[3] = Reactive carbonyl species trapping activity of compound assessed as MDA adduct formation at 10 mM preincubated for 24 hrs with MDA measured after 24 hrs by LCMS analysis; format: physicochemical; conditions: 10000 µM
[4] = Reactive carbonyl species trapping activity of compound assessed as MGO adduct formation at 10 mM preincubated for 24 hrs with MGO measured after 0.5 hrs by LCMS analysis; format: physicochemical; conditions: 10000 µM
[5] = Reactive carbonyl species trapping activity of compound assessed as MDA adduct formation at 10 mM preincubated for 24 hrs with MDA measured after 0.5 hrs by LCMS analysis; format: physicochemical; conditions: 10000 µM
[6] = Metal chelating activity of compound assessed as compound-Cu2+ complex formation at 0.08 mM after 10 mins in presence of CuSO4.5H2O by complexometric indicator murexide based UV-Vis spectrophotometric analysis; format: physicochemical; conditions: 80 µM; outline: as §1
[7] = Reactive carbonyl species trapping activity of compound assessed as MDA adduct formation at 10 mM preincubated for 24 hrs with MDA measured after 0.25 hrs by LCMS analysis; format: physicochemical; conditions: 10000 µM
[8] = Reactive carbonyl species trapping activity of compound assessed as MGO adduct formation at 10 mM preincubated for 24 hrs with MGO measured after 24 hrs by LCMS analysis; format: physicochemical; conditions: 10000 µM
[9] = Metal chelating activity of compound assessed as compound-Cu2+ complex formation at 0.5 mM after 10 mins in presence of CuSO4.5H2O by complexometric indicator murexide based UV-Vis spectrophotometric analysis; format: physicochemical; conditions: 500 µM; outline: as §1
[10] = Metal chelating activity of compound assessed as compound-Cu2+ complex formation at 1 mM after 10 mins in presence of CuSO4.5H2O by complexometric indicator murexide based UV-Vis spectrophotometric analysis; format: physicochemical; conditions: 1000 µM; outline: as §1
[11] = Metal chelating activity of compound assessed as compound-Cu2+ complex formation at 200 uM after 10 mins in presence of CuSO4.5H2O by complexometric indicator murexide based UV-Vis spectrophotometric analysis; format: physicochemical; outline: as §1
[12] = Reactive carbonyl species trapping activity of compound assessed as MDA adduct formation at 10 mM preincubated for 24 hrs with MDA measured after 1 hr by LCMS analysis; format: physicochemical; conditions: 10000 µM
[13] = Reactive carbonyl species trapping activity of compound assessed as MDA adduct formation at 10 mM preincubated for 24 hrs with MDA measured after 5 hrs by LCMS analysis; format: physicochemical; conditions: 10000 µM
[14] = Reactive carbonyl species trapping activity of compound assessed as MGO adduct formation at 10 mM preincubated for 24 hrs with MGO measured after 5 hrs by LCMS analysis; format: physicochemical; conditions: 10000 µM
[15] = organism: Rattus norvegicus; assay: Cytotoxicity against rat […] PC12 cells assessed as reduction in cell viability at 10 to 100 uM after 24 hrs by WST8-based CCK8 assay; format: toxicity; conditions: pc-12, 24 h
Outline: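 PC12 Adh cells (rat pheochromocytoma-derived) grown in F-12K with 2.5% FBS, 15% horse serum and pen/strep at 37 °C, 5% CO2. Seeded at 5×10^3 cells/well; treated at 80% confluency with 10 or 100 µM for 24 h. 10% DMSO served as positive cytotoxicity control. CCK-8 added for 1 h at 37 °C, absorbance read at 450 nm. Viability given as % of untreated cells; at least three experiments in triplicate.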

[16] = Reactive carbonyl species trapping activity of compound assessed as MGO adduct formation at 10 mM preincubated for 24 hrs with MGO measured after 1 hr by LCMS analysis; format: physicochemical; conditions: 10000 µM
[17] = Antioxidant activity assessed as inhibition of AAPH-induced peroxyl radical generation measured as trolox equivalent at 10 uM preincubated for 30 mins followed by AAPH addition measured evey 60 secs for 60 cycles by ORAC-FL assay; format: functional; conditions: in the assay text read “90 secs” for “60 secs”
Outline: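 Fluorescein (12 nM) preincubated with compound (1-20 µM) or Trolox standard (1-50 µM) in D-PBS, at least 30 min at 37 °C. Reaction started with AAPH (30 mM). Fluorescence (ex 485/em 520 nm) read every 90 s for 60 cycles. Net AUC is converted to Trolox equivalents via the Trolox calibration line. Values are reported at 10 µM, from at least three independent experiments in triplicate.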

[18] = Metal chelating activity of compound assessed as compound-Cu2+ complex formation at 0.05 mM after 10 mins in presence of CuSO4.5H2O by complexometric indicator murexide based UV-Vis spectrophotometric analysis; format: physicochemical; conditions: 50 µM; outline: as §1
[19] = Metal chelating activity of compound assessed as compound-Cu2+ complex formation at 0.02 mM after 10 mins in presence of CuSO4.5H2O by complexometric indicator murexide based UV-Vis spectrophotometric analysis; format: physicochemical; conditions: 20 µM; outline: as §1
[20] = Reactive carbonyl species trapping activity of compound assessed as MGO adduct formation at 10 mM preincubated for 24 hrs with MGO measured after 15 mins by LCMS analysis; format: physicochemical; conditions: 0.25 h, 10000 µM
[21] = Reactive carbonyl species trapping activity of compound assessed as MGO adduct formation at 10 mM preincubated for 24 hrs with MGO measured after 0.25 hrs by LCMS analysis; format: physicochemical; conditions: 10000 µM

Row | Compound | Activity [1] [%] | Activity [2] [%] | Activity [3] [%] | Activity [5] [%] | Activity [6] [%] | Activity [7] [%] | Activity [8] [%] | Activity [9] [%] | Activity [10] [%] | Activity [11] [%] | Activity [12] [%] | Activity [13] [%] | Activity [14] [%] | Activity [15] | Activity [16] [%] | Activity (umolequiv/umol) [17] | Activity [18] [%] | Activity [19] [%] | Activity [20] [%] | Activity [21] [%] | also measured
1 | Cl.Cl.NCC(N)C(=O)N1CCNCC1 (stereo not given) | 62.15 | 13.97 | 100 | 100 | 10.65 | 100 | 82 | 40.27 | 51.61 | 23.6 | 100 | 100 | 51 | Non-Toxic | 37 | 0 | 7.07 | 3.25 |  |  | Activity [4]: 33%
2 | Cl.Cl.NCC(N)CCCCNC(=O)c1cc(O)c(O)c(O)c1 (stereo not given) | 88.48 | 61.98 | 81 | 80 | 50.28 |  | 95 | 93.72 | 93.82 | 87.39 | 84 | 87 | 89 | Non-Toxic | 93 | 2.59 | 31.34 | 14.24 | 90 | 90 | 
3 | Cl.Cl.NCC(N)CCC(=O)N1CCN(C(=O)CCn2cccc(O)c2=O)CC1 (stereo not given) | 76.53 | 36.03 | 84 | 76 | 31.08 | 74 | 98 | 71.58 | 74.59 | 53.23 | 81 | 85 | 99 | Non-Toxic | 98 | 0.99 | 23.88 | 11.76 | 97 | 97 | Activity [4]: 97%
4 | Cl.Cl.NCC(N)CC(=O)N1CCN(C(=O)CCn2cccc(O)c2=O)CC1 (stereo not given) | 78.98 | 30.74 | 91 |  | 27.53 | 75 | 99 | 68.5 | 75.14 | 50.25 | 87 | 92 | 99 | Toxic | 99 | 0.58 | 18.5 | 10.33 | 99 | 99 | Activity [4]: 97%
5 | Cc1c(C)c2c(c(C)c1O)CCC(C)(C(=O)O)O2 (stereo not given) |  |  |  |  |  |  |  |  |  |  |  |  |  |  |  | 1 |  |  |  |  | 
6 | CCCCN1CCN(C(=O)C(N)CN)CC1.Cl.Cl (stereo not given) | 62.53 | 16.55 | 62 | 65 | 14.87 | 62 | 100 | 43.56 | 53.27 | 27.68 |  | 77 | 93 |  | 70 |  | 10.28 | 3.22 | 59 | 59 | 
7 | NCCN [ETHYLENEDIAMINE] | 100 | 69.82 |  |  | 64.61 |  |  | 100 | 100 | 100 |  |  |  |  |  |  | 44.49 | 18.81 |  |  | 
